Publication PMC3796951 (Psychopharmacology, 2012)
pKi: −log10 of the molar value. Structures can show the parent of a compound that is named as a salt. Where two headings read alike, the source gives them in different places.

Experiments:
α1A = α1A (Homo sapiens, UniProt P35348); assay: Radioligand binding
α1B = α1B (Homo sapiens, UniProt P35368); assay: Radioligand binding
α1D = α1D (Homo sapiens, UniProt P25100); assay: Radioligand binding
α2A = α2A (Homo sapiens, UniProt P08913); assay: Radioligand binding
α2C = α2C (Homo sapiens, UniProt P18825); assay: Radioligand binding
β2 = β2 (Homo sapiens, UniProt P07550); assay: Radioligand binding
D3 = D3 (Rattus norvegicus, UniProt P19020); assay: Radioligand binding
H1 = H1 (Homo sapiens, UniProt P35367); assay: Radioligand binding
H2 = H2 (Homo sapiens, UniProt P25021); assay: Radioligand binding
SERT = SERT (Homo sapiens, UniProt P31645); assay: Radioligand binding
Sigma-2 = Sigma-2 (Rattus norvegicus, UniProt Q5U3Y7); assay: Radioligand binding
D1 = D1 (Homo sapiens, UniProt P21728); assay: Radioligand binding
D2 = D2 (Homo sapiens, UniProt P14416); assay: Radioligand binding
D4 = D4 (Homo sapiens, UniProt P21917); assay: Radioligand binding
D5 = D5 (Homo sapiens, UniProt P21918); assay: Radioligand binding
DAT = DAT (Homo sapiens, UniProt Q01959); assay: Radioligand binding
NET = NET (Homo sapiens, UniProt P23975); assay: Radioligand binding
β1 = β1 (Homo sapiens, UniProt P08588); assay: Radioligand binding
β3 = β3 (Homo sapiens, UniProt P13945); assay: Radioligand binding
DOR = DOR (Homo sapiens, UniProt P41143); assay: Radioligand binding
MOR = MOR (Homo sapiens, UniProt P35372); assay: Radioligand binding
KOR = KOR (Homo sapiens, UniProt P41145); assay: Radioligand binding
EP3 = EP3 (Homo sapiens, UniProt P43115); assay: Radioligand binding
EP4 = EP4 (Homo sapiens, UniProt P35408); assay: Radioligand binding
H3 = H3 (Homo sapiens, UniProt Q9Y5N1); assay: Radioligand binding
H4 = H4 (Homo sapiens, UniProt Q9H3N8); assay: Radioligand binding
M1 = M1 (Homo sapiens, UniProt P11229); assay: Radioligand binding
M2 = M2 (Homo sapiens, UniProt P08172); assay: Radioligand binding
M3 = M3 (Homo sapiens, UniProt P20309); assay: Radioligand binding
M4 = M4 (Homo sapiens, UniProt P08173); assay: Radioligand binding
M5 = M5 (Homo sapiens, UniProt P08912); assay: Radioligand binding
sigma-1 = sigma-1 (Homo sapiens, UniProt Q99720); assay: Radioligand binding
Male Sprague–Dawley rats = assay: Behavioral Pattern Monitor; type: in vivo, rat
Outline: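 Male Sprague–Dawley rats (250–275 g at arrival), pair-housed under a reverse 12-h light–dark cycle, were handled the day before testing and were naïve to the BPM. Pargyline (0 or 10 mg/kg) was given 20 min before the test compound; all dosing was s.c. at 1 ml/kg, n=7–8. Ten min after dosing, rats were placed in the BPM and monitored for 60 min in darkness. Crossings between eight sectors were counted in 10-min bins, and spatial d was derived from X–Y paths.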

[1] = target: [3H]DOB-labeled 5-HT2A receptors; details: [3H]DOB-labeled 5-HT2A receptors (agonist high-affinity state) ref Egan et al. 2000; cited from earlier work
humans = details: hallucinogenic activity, parenteral ref Shulgin and Shulgin 1997; cited from earlier work
5-HT2A receptor = details: higher affinity than 5-MeO-DMT ref Roth et al. 1997; Egan et al. 2000; cited from earlier work
MAOA = details: pargyline 10 mg/kg, s.c. ref Ortmann et al. 1984; cited from earlier work
MAOB = details: pargyline 10 mg/kg, s.c. ref Ortmann et al. 1984; cited from earlier work
[2] = Experiment 1, drug × time interaction, post hoc per 30-min block
[3] = read-out: Ki nM (±SEM), [3H]prazocin, cloned human receptor
[4] = read-out: Ki nM (±SEM), [3H]clonidine, cloned human receptor

Sequence of β2 (P07550 whole entry): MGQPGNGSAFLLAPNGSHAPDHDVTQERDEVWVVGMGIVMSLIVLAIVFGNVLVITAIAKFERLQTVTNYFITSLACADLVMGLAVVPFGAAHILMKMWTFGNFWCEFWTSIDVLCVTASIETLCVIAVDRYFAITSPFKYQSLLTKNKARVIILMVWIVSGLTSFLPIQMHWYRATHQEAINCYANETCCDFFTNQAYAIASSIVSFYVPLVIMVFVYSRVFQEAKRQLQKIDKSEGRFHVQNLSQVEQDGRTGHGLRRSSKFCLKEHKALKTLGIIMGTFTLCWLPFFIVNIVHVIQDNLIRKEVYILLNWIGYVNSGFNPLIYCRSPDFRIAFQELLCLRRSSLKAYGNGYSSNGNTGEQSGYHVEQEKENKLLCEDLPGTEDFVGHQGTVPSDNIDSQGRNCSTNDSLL
Sequence of α1D (P25100 whole entry): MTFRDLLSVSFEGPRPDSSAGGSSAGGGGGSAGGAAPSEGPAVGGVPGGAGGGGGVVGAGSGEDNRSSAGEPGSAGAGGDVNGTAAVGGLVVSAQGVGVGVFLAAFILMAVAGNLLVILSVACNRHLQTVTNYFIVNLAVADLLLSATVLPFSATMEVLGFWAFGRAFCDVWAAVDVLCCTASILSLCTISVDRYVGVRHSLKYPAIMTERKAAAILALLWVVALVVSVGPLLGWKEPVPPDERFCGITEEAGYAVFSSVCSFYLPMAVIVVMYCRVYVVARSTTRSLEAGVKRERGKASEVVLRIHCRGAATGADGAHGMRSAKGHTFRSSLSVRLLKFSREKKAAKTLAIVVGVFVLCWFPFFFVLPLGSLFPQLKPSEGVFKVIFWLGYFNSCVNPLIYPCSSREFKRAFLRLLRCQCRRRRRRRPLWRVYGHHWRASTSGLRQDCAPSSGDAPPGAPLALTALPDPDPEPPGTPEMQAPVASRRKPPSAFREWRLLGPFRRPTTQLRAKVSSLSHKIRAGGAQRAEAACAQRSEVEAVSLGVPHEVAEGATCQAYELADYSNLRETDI
Sequence of D3 (P19020 whole entry): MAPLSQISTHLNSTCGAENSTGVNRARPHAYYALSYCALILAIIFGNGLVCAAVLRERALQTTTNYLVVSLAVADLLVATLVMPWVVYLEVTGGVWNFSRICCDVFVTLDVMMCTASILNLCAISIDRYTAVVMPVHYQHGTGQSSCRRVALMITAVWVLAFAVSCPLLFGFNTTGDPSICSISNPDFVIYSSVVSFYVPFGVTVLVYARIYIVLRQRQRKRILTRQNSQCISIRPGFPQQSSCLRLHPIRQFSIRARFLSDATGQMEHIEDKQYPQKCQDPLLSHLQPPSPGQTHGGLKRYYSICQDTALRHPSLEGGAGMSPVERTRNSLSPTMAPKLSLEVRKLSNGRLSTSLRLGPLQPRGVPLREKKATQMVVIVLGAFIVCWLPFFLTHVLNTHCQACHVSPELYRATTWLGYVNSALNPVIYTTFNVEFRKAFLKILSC
Sequence of α2C (P18825 whole entry): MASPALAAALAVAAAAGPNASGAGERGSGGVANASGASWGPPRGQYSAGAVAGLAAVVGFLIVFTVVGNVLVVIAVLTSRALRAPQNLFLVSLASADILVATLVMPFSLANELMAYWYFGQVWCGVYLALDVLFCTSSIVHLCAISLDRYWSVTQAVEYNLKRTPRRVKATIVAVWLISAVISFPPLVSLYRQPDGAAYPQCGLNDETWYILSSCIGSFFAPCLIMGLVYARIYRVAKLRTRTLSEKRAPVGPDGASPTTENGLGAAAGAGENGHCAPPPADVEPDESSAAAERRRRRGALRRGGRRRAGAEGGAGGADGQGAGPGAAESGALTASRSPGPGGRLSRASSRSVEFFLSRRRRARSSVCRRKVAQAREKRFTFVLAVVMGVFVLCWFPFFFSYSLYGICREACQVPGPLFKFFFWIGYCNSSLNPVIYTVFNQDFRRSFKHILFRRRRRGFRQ
Sequence of SERT (P31645 whole entry): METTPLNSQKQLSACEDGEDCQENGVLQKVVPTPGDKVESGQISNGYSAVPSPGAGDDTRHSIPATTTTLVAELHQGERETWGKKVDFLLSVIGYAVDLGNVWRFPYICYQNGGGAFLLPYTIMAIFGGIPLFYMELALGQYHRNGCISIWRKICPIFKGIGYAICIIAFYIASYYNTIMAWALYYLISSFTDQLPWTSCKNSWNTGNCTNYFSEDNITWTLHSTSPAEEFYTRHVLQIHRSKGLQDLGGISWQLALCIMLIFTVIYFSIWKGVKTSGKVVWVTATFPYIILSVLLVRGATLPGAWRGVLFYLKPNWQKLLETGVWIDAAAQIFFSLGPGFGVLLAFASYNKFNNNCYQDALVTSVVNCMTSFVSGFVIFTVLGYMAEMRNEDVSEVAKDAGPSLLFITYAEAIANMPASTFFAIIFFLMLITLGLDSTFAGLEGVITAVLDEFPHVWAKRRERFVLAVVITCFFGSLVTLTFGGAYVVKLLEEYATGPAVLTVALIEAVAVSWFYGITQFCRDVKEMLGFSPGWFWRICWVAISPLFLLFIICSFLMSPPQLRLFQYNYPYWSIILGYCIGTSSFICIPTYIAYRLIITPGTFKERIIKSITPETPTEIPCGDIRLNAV
Sequence of Sigma-2 (Q5U3Y7 whole entry): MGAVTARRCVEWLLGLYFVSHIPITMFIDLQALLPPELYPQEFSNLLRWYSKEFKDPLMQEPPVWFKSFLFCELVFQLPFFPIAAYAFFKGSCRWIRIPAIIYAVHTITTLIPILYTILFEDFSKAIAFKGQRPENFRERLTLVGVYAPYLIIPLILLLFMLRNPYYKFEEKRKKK
Sequence of α1B (P35368 whole entry): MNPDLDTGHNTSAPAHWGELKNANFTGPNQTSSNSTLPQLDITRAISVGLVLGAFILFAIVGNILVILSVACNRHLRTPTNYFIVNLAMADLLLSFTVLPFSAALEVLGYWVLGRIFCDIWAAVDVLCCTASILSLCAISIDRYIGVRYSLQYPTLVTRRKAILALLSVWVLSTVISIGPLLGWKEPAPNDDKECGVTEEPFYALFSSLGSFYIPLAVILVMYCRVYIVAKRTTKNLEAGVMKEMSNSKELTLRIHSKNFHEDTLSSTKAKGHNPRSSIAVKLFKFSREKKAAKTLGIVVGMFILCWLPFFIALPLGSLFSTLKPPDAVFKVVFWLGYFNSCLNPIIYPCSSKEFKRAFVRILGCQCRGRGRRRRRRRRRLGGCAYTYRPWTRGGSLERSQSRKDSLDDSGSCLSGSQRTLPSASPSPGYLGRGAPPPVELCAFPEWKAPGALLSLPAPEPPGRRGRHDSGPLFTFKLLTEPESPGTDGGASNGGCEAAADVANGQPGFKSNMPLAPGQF
Sequence of α2A (P08913 whole entry): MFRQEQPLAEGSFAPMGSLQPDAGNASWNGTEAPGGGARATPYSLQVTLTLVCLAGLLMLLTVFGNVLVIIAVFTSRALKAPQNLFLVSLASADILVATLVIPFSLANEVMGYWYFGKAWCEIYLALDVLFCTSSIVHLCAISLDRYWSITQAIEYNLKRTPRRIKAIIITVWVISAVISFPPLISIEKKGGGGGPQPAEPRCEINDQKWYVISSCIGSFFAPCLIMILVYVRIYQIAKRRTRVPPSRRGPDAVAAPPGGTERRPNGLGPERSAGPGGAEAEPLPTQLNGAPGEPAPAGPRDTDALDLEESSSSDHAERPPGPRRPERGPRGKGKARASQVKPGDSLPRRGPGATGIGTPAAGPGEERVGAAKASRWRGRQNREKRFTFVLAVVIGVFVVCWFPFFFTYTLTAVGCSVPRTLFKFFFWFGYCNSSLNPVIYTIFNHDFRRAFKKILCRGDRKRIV
Sequence of H2 (P25021 whole entry): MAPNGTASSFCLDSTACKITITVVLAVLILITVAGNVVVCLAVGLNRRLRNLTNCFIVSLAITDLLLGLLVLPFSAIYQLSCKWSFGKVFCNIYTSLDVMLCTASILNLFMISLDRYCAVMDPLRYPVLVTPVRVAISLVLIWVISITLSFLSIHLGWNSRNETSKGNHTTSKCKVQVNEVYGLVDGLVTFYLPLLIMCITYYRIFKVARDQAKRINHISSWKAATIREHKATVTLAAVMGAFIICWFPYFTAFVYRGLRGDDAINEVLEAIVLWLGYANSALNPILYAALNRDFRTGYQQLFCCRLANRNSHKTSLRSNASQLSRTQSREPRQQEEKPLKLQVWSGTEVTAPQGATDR
Sequence of α1A (P35348 whole entry): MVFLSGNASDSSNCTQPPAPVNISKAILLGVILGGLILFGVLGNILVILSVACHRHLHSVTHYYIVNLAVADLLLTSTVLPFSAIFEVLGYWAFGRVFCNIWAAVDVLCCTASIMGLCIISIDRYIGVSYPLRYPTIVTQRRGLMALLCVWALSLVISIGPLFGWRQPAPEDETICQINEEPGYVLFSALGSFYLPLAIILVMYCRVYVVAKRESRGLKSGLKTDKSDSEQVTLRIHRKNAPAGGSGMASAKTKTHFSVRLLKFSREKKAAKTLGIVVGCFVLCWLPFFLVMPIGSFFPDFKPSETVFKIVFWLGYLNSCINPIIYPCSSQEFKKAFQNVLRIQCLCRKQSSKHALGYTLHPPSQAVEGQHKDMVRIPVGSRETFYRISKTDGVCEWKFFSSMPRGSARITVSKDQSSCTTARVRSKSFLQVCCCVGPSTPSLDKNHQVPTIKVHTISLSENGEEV
Sequence of D1 (P21728 whole entry): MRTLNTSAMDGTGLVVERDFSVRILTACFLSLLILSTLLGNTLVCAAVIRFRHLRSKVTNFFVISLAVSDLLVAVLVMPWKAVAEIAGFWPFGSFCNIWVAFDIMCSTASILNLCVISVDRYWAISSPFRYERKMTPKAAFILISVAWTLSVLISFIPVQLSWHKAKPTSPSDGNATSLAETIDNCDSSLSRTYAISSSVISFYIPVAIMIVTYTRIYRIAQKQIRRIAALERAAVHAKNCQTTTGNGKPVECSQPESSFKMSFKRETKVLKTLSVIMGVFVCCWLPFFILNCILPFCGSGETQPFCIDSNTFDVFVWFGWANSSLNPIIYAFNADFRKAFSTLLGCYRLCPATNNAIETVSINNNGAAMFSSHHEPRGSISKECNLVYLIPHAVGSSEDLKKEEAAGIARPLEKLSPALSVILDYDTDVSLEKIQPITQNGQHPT

Work on `COc1ccc2[nH]cc(CCN(C)C)c2c1.O=C(O)C(=O)O` [5-MeO-DMT, 5-Methoxy-N, N-dimethyltryptamine oxalate] yielded a pKi (α1A) of 5.36, a pKi (α1B) of 5.66 and a pKi (α1D) of 6.36. For the same compound, the pKi (α2A) was 6.03, the pKi (α2C) was 6.69 and the pKi (β2) was 5.57. It also gave a pKi (D3) of under 5.00, a pKi (H1) of 5.12 and a pKi (H2) of under 5.00. The pKi (SERT) was 5.44, the pKi (Sigma-2) was 5.43 and the pKi (D1) was under 5.00. The pKi (D2) was under 5.00, the pKi (D4) was under 5.00 and the pKi (D5) was under 5.00. The pKi (DAT) was under 5.00, the pKi (NET) was under 5.00 and the pKi (β1) was under 5.00. For the same compound, the pKi (β3) was under 5.00, the pKi (DOR) was under 5.00 and the pKi (MOR) was under 5.00. It also gave a pKi (KOR) of under 5.00, a pKi (EP3) of under 5.00 and a pKi (EP4) of under 5.00. The pKi (H3) was under 5.00, the pKi (H4) was under 5.00 and the pKi (M1) was under 5.00. The pKi (M2) was under 5.00, the pKi (M3) was under 5.00 and the pKi (M4) was under 5.00. The pKi (M5) was under 5.00, the pKi (sigma-1) was under 5.00 and the “Effect on crossings (locomotor activity)” value (Male Sprague–Dawley rats; Experiment 1, 0.1 mg/kg s.c. after pargyline 10 mg/kg) was “reduced crossings during the first half-hour, but did not increase activity during the second half-hour”. For the same compound, the “Effect on spatial d” value (Male Sprague–Dawley rats; Experiment 1, 1.0 mg/kg s.c. after pargyline 10 mg/kg, second half-hour of session (p<0.01)) was “significantly reduced spatial d”, the “Effect on spatial d” value (Male Sprague–Dawley rats; Experiment 1, 0.01 and 0.1 mg/kg s.c. after pargyline 10 mg/kg) was “no effect on spatial d” and the “Effect on crossings (locomotor activity)” value (Male Sprague–Dawley rats; Experiment 1, 0.1 and 1.0 mg/kg s.c., vehicle-pretreated rats) was “reduced crossings”. The “Effect on spatial d” value (Male Sprague–Dawley rats; [2]) was “post hoc analysis failed to confirm this for any specific 30-min block”, the “Effect on crossings (locomotor activity)” value (Male Sprague–Dawley rats; Experiment 3, 0.3 to 3.0 mg/kg s.c. alone, first 10 min of testing (p<0.01)) was “significantly reduced crossings” and the “Effect on spatial d” value (Male Sprague–Dawley rats; Experiment 3, 0.3 to 3.0 mg/kg s.c. alone, first or second half-hour, post hoc) was “failed to alter spatial d significantly”. For the same compound, the “Biphasic effects on locomotor activity” value (Male Sprague–Dawley rats; Experiment 3, alone, up to 3 mg/kg s.c.) was “did not induce biphasic effects on locomotor activity”, the pKi [1] was 7.05 and the “Active parenteral dose in humans” value (humans) was 2 to 3 mg.

For `CN(C)CCc1c[nH]c2ccc(O)cc12` [bufotenine, 5-hydroxy-DMT], the “Affinity for the 5-HT2A receptor relative to 5-MeO-DMT” value (5-HT2A receptor) is listed as 10 fold.

In the case of `C#CCN(C)Cc1ccccc1` [pargyline, pargyline hydrochloride], the “Effect on spatial d” value (Male Sprague–Dawley rats; [2]) is listed as “post hoc analysis failed to confirm this for any specific 30-min block”, the MAOA inhibition (MAOA) is listed as 78% and the MAOB inhibition (MAOB) is listed as 92%.

For `COc1ccc2[nH]cc(CCN(C)C)c2c1` [α,α,β,β-tetradeutero-5-MeO-DMT, α,α,β,β-Tetradeutero-5-methoxy-N,N-dimethyltryptamine (2:1) fumarate], the Ki (α1A; [3]) was 1010 nM, the Ki (α1B; [3]) was 841 nM and the Ki (α1D; read-out: Ki nM (±SEM), [125I]HEAT, cloned human receptor) was 202 nM. It also gave a Ki (α2A; [4]) of 1870 nM, a Ki (α2C; [4]) of 274 nM and a Ki (β2; read-out: Ki nM (±SEM), [3H]CGP12177, cloned human receptor) of 4560 nM. For the same compound, the Ki (D3; read-out: Ki nM (±SEM), [3H]N-methyl-spiperone, cloned rat receptor) was 7090 nM, the Ki (H1; read-out: Ki nM (±SEM), [3H]pyrilamine, cloned human receptor) was over 10000 nM and the Ki (H2; read-out: Ki nM (±SEM), [3H]tiotidine, cloned human receptor) was 7160 nM. It also gave a Ki (SERT; read-out: Ki nM (±SEM), [3H]citalopram, cloned human transporter) of 2760 nM and a Ki (Sigma-2; read-out: Ki nM (±SEM), [3H]DTG, rat) of 7170 nM.

In the case of `O=C(O)/C=C/C(=O)O.[2H]C([2H])(c1c[nH]c2ccc(OC)cc12)C([2H])([2H])N(C)C.[2H]C([2H])(c1c[nH]c2ccc(OC)cc12)C([2H])([2H])N(C)C` [α,α,β,β-tetradeutero-5-MeO-DMT, α,α,β,β-Tetradeutero-5-methoxy-N,N-dimethyltryptamine (2:1) fumarate], the “Effect on spatial d” value (Male Sprague–Dawley rats; Experiment 2, 3.0 mg/kg s.c., first 30 min of the session (p<0.01)) was “significantly increased spatial d”, the “Effect on spatial d” value (Male Sprague–Dawley rats; Experiment 2, 3.0 mg/kg s.c., second 30 min of the session (p<0.01)) was “significantly reduced spatial d” and the “Effect on crossings (locomotor activity)” value (Male Sprague–Dawley rats; Experiment 2, 0.3, 1.0 and 3.0 mg/kg s.c., first 20 min of the session) was “significantly reduced crossings”. For the same compound, the “Delayed increase in locomotor activity” value (Male Sprague–Dawley rats; Experiment 2, 0.3 and 1.0 mg/kg s.c.) was “Neither of the lower doses tested (0.3 and 1.0 mg/kg) induced a delayed increase in activity”.
